Measurements from ChEMBL document CHEMBL5036324 (J Med Chem, 2021).
The source made the active and inactive calls. The calls are words filed in the database; no cut-off is given here.

Experiments:
Type in all cases: cell-based
[1] = biological target: T1, TLR7 and TLR8 (Homo sapiens) (UniProt Q9NYK1+Q9NR97); experiment: Agonist activity at human TLR7/8 expressed in human PBMC cells assessed as induction of IFN-alpha production at 0.5 ug/ml incubated for 24 hrs by multiplexed immunoassay; details: filed as agonist, dose 0.5 µg/ml
T1 sequence (Q9NYK1 whole entry, looked up, one chain of several): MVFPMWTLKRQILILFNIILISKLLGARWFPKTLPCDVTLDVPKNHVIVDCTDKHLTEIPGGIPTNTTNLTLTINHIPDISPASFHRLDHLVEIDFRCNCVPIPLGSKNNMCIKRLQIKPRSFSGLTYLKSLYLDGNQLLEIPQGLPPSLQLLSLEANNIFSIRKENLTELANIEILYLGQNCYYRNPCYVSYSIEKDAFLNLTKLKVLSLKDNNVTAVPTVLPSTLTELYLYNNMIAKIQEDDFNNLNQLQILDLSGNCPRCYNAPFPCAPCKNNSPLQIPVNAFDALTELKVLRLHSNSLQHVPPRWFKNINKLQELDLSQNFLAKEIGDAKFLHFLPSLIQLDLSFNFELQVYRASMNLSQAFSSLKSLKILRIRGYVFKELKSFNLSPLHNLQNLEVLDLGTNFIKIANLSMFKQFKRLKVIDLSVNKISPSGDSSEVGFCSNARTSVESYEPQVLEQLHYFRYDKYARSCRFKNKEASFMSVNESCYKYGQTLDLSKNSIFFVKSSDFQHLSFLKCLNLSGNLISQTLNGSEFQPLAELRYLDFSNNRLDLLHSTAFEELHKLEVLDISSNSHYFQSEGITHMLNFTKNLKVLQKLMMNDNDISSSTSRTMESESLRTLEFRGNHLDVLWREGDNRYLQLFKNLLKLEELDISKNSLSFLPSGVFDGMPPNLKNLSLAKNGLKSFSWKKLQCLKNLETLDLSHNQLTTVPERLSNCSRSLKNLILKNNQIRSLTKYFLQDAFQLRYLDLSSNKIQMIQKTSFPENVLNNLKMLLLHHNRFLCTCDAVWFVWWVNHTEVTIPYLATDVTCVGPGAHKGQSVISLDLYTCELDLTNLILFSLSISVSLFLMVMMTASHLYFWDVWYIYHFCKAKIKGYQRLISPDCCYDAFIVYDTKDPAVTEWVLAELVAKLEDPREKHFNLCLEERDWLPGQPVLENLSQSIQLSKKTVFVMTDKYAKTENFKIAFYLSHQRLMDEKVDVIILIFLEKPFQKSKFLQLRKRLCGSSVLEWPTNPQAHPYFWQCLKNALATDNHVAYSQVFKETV
Method in brief: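 PBMCs from five healthy donors, at 3.0 × 10⁶ cells/mL, received one compound concentration for 24 h. Cytokines in centrifuged supernatants were measured in duplicate with a multiplex magnetic bead cytokine panel.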

[2] = Induction of phospholipidosis in human HepG2 cells assessed as intracellular accumulation of phospholipids at 3 uM incubated for 48 hrs by […] staining based fluorescence microscopic analysis; details: hepg2, 48 h
Method in brief: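 HepG2 cells were screened in vitro for phospholipidosis using HCS LipidTOX Red phospholipidosis detection reagent. Compound was tested at 3 μM and compared with a vehicle group.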

[3] = biological target: T2, Toll-like receptor 9 (Homo sapiens) (UniProt Q9NR96); experiment: Agonist activity at human TLR9 expressed in HEK-Blue hTLR9 cells assessed as activation of NFkappaB incubated for 6 to 16 hrs by SEAP reporter gene based assay; details: time 6-16 hrs
T2 sequence (whole entry): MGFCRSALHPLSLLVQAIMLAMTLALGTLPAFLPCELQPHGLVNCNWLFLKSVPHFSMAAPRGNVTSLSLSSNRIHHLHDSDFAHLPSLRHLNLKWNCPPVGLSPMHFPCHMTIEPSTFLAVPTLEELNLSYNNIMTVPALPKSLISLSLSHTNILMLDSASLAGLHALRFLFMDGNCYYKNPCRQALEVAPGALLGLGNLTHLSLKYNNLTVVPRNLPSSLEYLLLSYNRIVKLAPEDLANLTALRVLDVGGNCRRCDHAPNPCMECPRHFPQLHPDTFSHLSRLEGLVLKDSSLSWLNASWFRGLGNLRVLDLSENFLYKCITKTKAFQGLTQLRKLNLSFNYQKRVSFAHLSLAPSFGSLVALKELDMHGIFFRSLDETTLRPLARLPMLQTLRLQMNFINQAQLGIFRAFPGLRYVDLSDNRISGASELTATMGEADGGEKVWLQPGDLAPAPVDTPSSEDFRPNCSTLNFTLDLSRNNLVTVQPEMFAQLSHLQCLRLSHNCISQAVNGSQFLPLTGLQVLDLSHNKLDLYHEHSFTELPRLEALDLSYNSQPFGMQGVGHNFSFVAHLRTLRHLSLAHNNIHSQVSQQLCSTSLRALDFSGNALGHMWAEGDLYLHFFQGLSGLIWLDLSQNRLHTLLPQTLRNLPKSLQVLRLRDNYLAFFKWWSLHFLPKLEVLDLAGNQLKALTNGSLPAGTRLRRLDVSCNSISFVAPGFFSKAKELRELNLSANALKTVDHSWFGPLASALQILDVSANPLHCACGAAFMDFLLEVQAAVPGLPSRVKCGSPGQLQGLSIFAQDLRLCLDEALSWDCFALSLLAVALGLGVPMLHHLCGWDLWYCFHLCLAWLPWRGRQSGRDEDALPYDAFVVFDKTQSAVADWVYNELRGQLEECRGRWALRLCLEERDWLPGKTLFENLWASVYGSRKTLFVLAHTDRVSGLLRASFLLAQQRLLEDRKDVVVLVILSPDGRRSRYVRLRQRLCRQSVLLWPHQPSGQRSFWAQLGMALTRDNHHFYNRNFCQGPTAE
Method in brief: (§1)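 HEK293-derived SEAP reporter cells stably expressing the matching human TLR (2, 3, 4, 7, 8 or 9), kept under selection antibiotics. SEAP is driven by an NF-κB/AP-1-inducible promoter. HEK-Blue Null2-k (no TLR7/8) serves as the parental line. Cells were given escalating concentrations of stimuli for 6−16 h, then SEAP was read with HEK-Blue detection at 620 nm.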

[4] = biological target: Toll-like receptor 2 (Homo sapiens) (UniProt O60603); experiment: Agonist activity at human TLR2 expressed in HEK-Blue hTLR2 cells assessed as activation of NFkappaB incubated for 6 to 16 hrs by SEAP reporter gene based assay; details: time 6-16 hrs; method in brief: as §1
Sequence of Toll-like receptor 2 (Homo sapiens) (O60603 whole entry): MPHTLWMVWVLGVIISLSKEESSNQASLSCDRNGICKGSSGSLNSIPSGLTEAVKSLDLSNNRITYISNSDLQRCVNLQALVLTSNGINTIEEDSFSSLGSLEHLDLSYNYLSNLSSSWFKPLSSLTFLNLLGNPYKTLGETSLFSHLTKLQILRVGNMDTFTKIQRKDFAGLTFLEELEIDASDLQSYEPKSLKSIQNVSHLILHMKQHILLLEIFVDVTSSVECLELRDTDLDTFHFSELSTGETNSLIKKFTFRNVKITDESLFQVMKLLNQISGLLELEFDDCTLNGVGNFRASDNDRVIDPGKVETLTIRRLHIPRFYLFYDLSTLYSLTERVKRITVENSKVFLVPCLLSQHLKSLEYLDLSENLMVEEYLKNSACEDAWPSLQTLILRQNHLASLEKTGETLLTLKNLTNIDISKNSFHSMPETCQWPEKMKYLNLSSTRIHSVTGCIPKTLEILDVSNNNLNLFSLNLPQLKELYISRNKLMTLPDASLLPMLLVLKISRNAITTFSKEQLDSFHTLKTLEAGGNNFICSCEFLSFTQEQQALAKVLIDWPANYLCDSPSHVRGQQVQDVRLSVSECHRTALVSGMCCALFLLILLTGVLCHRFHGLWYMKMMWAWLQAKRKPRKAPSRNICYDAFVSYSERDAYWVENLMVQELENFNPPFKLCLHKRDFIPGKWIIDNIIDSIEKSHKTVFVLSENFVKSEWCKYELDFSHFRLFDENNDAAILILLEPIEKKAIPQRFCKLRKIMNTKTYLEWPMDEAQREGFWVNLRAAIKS

[5] = biological target: T1, TLR7 and TLR8 (Homo sapiens); experiment: Agonist activity at human TLR7/8 expressed in human PBMC cells assessed as induction of VEGF secretion incubated for 12 hrs by multiplexed immunoassay; details: filed as agonist
Method in brief: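 Healthy-volunteer PBMCs from a single donor were isolated by Ficoll−Hypaque gradient and plated at 2.0 × 10⁶ cells/mL. They were stimulated for 12 h with escalating compound concentrations. Supernatants were assayed in duplicate on a 41-analyte magnetic bead cytokine/chemokine panel read by Luminex. EC_max is the concentration giving maximal cytokine induction.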

[6] = biological target: T3, Toll-like receptor 8 (Homo sapiens) (UniProt Q9NR97); experiment: Agonist activity at human TLR8 expressed in HEK-Blue hTLR8 cells assessed as activation of NFkappaB incubated for 6 to 16 hrs by SEAP reporter gene based assay; details: filed as agonist, time 6-16 hrs; method in brief: as §1
T3 sequence (whole entry): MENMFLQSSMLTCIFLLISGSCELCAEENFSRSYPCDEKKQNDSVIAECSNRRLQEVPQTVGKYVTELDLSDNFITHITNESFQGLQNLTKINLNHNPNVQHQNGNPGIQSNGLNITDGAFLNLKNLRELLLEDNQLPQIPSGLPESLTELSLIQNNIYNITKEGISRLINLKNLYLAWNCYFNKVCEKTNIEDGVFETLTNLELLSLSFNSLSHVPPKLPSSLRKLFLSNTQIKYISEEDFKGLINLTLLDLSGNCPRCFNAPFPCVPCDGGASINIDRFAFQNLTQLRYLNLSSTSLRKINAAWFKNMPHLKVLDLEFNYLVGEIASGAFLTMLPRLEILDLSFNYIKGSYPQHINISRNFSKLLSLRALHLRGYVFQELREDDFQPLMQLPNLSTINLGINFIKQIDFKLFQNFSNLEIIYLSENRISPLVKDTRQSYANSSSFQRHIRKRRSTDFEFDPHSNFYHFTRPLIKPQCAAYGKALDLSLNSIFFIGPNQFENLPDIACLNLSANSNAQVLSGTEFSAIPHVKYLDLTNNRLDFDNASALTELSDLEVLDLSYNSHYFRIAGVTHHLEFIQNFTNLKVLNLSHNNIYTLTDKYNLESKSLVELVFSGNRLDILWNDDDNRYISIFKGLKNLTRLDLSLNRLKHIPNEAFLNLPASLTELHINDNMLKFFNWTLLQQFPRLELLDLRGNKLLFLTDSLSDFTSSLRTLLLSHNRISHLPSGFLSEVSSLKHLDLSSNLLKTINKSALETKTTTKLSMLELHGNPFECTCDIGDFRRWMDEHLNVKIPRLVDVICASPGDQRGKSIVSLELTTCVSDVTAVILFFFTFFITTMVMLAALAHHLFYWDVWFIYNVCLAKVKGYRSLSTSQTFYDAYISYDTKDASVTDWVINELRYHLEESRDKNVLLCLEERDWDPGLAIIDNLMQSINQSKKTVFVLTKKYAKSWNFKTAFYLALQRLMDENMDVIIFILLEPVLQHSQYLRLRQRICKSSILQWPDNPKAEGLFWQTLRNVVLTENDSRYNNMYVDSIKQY

For `CCCCNc1nc(N)nc2ccc(Cc3ccc(CN(C)C)cc3)nc12`, the Activity [1] was “Active”, the Activity [2] was “Non-Toxic” and the Activity [3] was “inactive”. The Activity [4] was “inactive”, the Activity [5] was “Active” and the Activity [6] was “Active”.

With `COCCNc1nc(N)nc2ccc(Cc3ccc(CN(C)C)cc3)nc12` the Activity [1] was “Active”, the Activity [2] was “Non-Toxic” and the Activity [3] was “inactive”. The Activity [4] was “inactive”, the Activity [5] was “Active” and the Activity [6] was “Active”.
